Measurements as given in the array DNA melting data of Ke et al. (doi:10.1101/2024.01.08.574731).

What was measured:
[1] = melting temperature; fluorescence melt of hairpins on a sequencing array, two-state fit, raised by 9.35 °C to match UV melts; details: sodium 0.088 M
Outline: (§1)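 Bootstrapped two-state fits yielded melting temperature and folding enthalpy for library hairpins. Cy3 fluorescence, with annealed Cy3 and quencher oligos, was imaged on a sequenced MiSeq flow cell in 50 mM Na-HEPES pH 8.0, 25 mM NaCl in 2.5 °C steps up to 60 °C, and normalised to pre-quench Cy3 and to control constructs. Four replicates were combined by inverse variance, and fitted temperatures were raised by 9.35 °C to match UV melts.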

[2] = folding enthalpy; higher = less favourable; fluorescence melt of hairpins on a sequencing array, two-state fit; details: sodium 0.088 M
Outline: as §1

GCAGTGCGAAAGCATGC (((.(((....)))))) gave a Tm [1] of 58.7 °C and a folding enthalpy [2] of -20.4 kcal/mol.
Work on GCAGTGCGAAAGCATTGC (((.(((....))).))) yielded a Tm [1] of 58.9 °C and a folding enthalpy [2] of -55.4 kcal/mol.
For GCAGTGCGAAAGCGCAGC ((.(.((....)).).)), the Tm [1] was 62.3 °C and the folding enthalpy [2] was -14.2 kcal/mol.
With GCAGTGCGAAAGCGCGGC ((.(.((....)).).)) the Tm [1] was 66.7 °C and the folding enthalpy [2] was -31 kcal/mol.
With GCAGTGCGAAAGCTATGC (((..((....))..))) the Tm [1] was 55.1 °C and the folding enthalpy [2] was -17.1 kcal/mol.
For GCAGTGGGAAACCACCAC (..((((....))))..), the Tm [1] was 30.6 °C and the folding enthalpy [2] was -12.2 kcal/mol.
Work on GCAGTTCGAAAGAAGTGC (((.(((....))).))) yielded a Tm [1] of 56.2 °C and a folding enthalpy [2] of -51 kcal/mol.
In the case of GCAGTTGGAAACGATTGC (((.(.(....).).))), the Tm [1] is reported as 36.1 °C and the folding enthalpy [2] is reported as -20.5 kcal/mol.
GCAGTTTCGAAAGAATGC (((..(((....)))))) gave a Tm [1] of 25.8 °C and a folding enthalpy [2] of -12.5 kcal/mol.
GCATAAGGAAACTCATGC ((((.((....)).)))) showed a Tm [1] of 30.7 °C and a folding enthalpy [2] of -25.2 kcal/mol.
With GCATAATCGAAAGATTGC (((..(((....)))))) the Tm [1] was 37.2 °C and the folding enthalpy [2] was -18.1 kcal/mol.
In the case of GCATACCCGAAAGGGTGC (((..(((....)))))), the Tm [1] is reported as 49.7 °C and the folding enthalpy [2] is reported as -12.1 kcal/mol.
With GCATACCGAAAGGTTGC (((.(((....)))))) the Tm [1] was 54 °C and the folding enthalpy [2] was -32.3 kcal/mol.
Sequence GCATACGAAAGTAATTGC ((((((....)))..))) has a Tm [1] of 32.7 °C and a folding enthalpy [2] of -13.6 kcal/mol.
Work on GCATACGAAAGTACATGC ((((((....)))..))) yielded a Tm [1] of 38.9 °C and a folding enthalpy [2] of -26.9 kcal/mol.
GCATACGAAAGTACCTGC ((((((....)))..))) gave a Tm [1] of 26.6 °C and a folding enthalpy [2] of -13.2 kcal/mol.
GCATACGAAAGTAGCTGC ((((((....)))..))) showed a Tm [1] of 48.1 °C and a folding enthalpy [2] of -23.6 kcal/mol.
GCATACGAAAGTAGTGC ((((((....))).))) gave a Tm [1] of 44.6 °C and a folding enthalpy [2] of -24.1 kcal/mol.
Sequence GCATACGGAAACGTATGC (((((((....))))))) has a Tm [1] of 67.7 °C and a folding enthalpy [2] of -47.5 kcal/mol.
Work on GCATAGCCGAAAGGCTGC (((..(((....)))))) yielded a Tm [1] of 49.3 °C and a folding enthalpy [2] of -12.6 kcal/mol.
GCATAGCGAAAGCAAAGC ((.(.((....)).).)) gave a Tm [1] of 32 °C and a folding enthalpy [2] of -9.49 kcal/mol.
GCATAGCGAAAGCCAGGC ((.(.((....)).).)) showed a Tm [1] of 32.9 °C and a folding enthalpy [2] of -12.3 kcal/mol.
Work on GCATAGCGAAAGCCATGC ((((.((....)).)))) yielded a Tm [1] of 53.3 °C and a folding enthalpy [2] of -28.5 kcal/mol.
For GCATAGCGAAAGCTCGGC ((..(((....)))..)), the Tm [1] was 36.5 °C and the folding enthalpy [2] was -16.2 kcal/mol.
With GCATAGCGAAAGCTTCGC ((..(((....)))..)) the Tm [1] was 34.6 °C and the folding enthalpy [2] was -10.1 kcal/mol.
Sequence GCATAGGGAAACCTACGC ((.((((....)))).)) has a Tm [1] of 35.9 °C and a folding enthalpy [2] of -27.9 kcal/mol.
With GCATATCCGAAAGGATGC (((..(((....)))))) the Tm [1] was 43.5 °C and the folding enthalpy [2] was -15.2 kcal/mol.
Work on GCATATCGAAAGATCTGC (((.(((....))).))) yielded a Tm [1] of 43.9 °C and a folding enthalpy [2] of -31.2 kcal/mol.
Work on GCATCAGGAAACTGGTGC (((.(((....))).))) yielded a Tm [1] of 53.4 °C and a folding enthalpy [2] of -40.9 kcal/mol.
With GCATCCCGAAAGGGCTGC (((.(((....))).))) the Tm [1] was 56.2 °C and the folding enthalpy [2] was -36.2 kcal/mol.
For GCATCCGAAAGGAAGTGC ((((((....)))..))), the Tm [1] was 41.3 °C and the folding enthalpy [2] was -24.3 kcal/mol.
In the case of GCATCCGAAAGGACCTGC ((((((....)))..))), the Tm [1] is reported as 30 °C and the folding enthalpy [2] is reported as -12.9 kcal/mol.
GCATCCGAAAGGACTGC ((((((....))).))) showed a Tm [1] of 47.8 °C and a folding enthalpy [2] of -15 kcal/mol.
Sequence GCATCCGAAAGGAGGTGC ((((((....)))..))) has a Tm [1] of 48.1 °C and a folding enthalpy [2] of -24.9 kcal/mol.
Sequence GCATCCGAAAGGATATGC ((((((....)))..))) has a Tm [1] of 47.6 °C and a folding enthalpy [2] of -15.7 kcal/mol.
With GCATCCGCGAAAGCGTGC (((..(((....)))))) the Tm [1] was 40.3 °C and the folding enthalpy [2] was -10.9 kcal/mol.
With GCATCCGGAAACGGACGC ((.((((....)))).)) the Tm [1] was 51.3 °C and the folding enthalpy [2] was -31.2 kcal/mol.
